According to ChEMBL document CHEMBL3272238, “Synthesis and biological evaluation of fragmented derivatives of tetrahydroisoquinolines. 3. Trimetoquinol studies” (J Med Chem, 1976):
Activity calls are given as the source filed them.

Key:
[1] = species: Cavia porcellus; assay: Agonist activity at beta-adrenoceptor in guinea pig trachea assessed as […] of carbachol-induced contraction by force-displacement transducer analysis; assay type: tissue-based
In short: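 Tissue strips held at 1 g tension in Krebs bicarbonate-glucose solution at 37°, equilibrated 1-1.5 h, then drug-induced tension changes recorded isometrically. Cumulative log-concentration curves were built, and the ED₅₀ (concentration giving half-maximal response) was read from each curve.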

[2] = species: Cavia porcellus; assay: Chronotropic activity in guinea pig atrium assessed as increase in atrial rate by force displacement transducer analysis; assay type: functional, tissue-based; conditions: Cardiac atrium
In short: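 Isolated right atrium given cumulative test doses, with rate recorded over 3 min per dose at 1- and 3-min readings. Chronotropic responses were expressed relative to the maximum from 10⁻⁵ M isoproterenol added at the end of each run. ED₅₀ (half-maximal) was taken from individual plots.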

[3] = species: Rattus norvegicus; assay: Induction of lipolysis in Sprague-Dawley rat fat cells assessed as increase in glycerol level at 10^-8 to 10^-4 M; assay type: functional
In short: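 Fat cells from epididymal tissue of nonfasted male rats (200–250 g) were isolated by collagenase digestion in Krebs bicarbonate with 3% BSA. Drug (1×10⁻⁸–3×10⁻⁴ M) was incubated 1 h at 37° in air, stopped with equal-volume 10% TCA, and glycerol assayed. Release was normalized to 10⁻⁶ M isoproterenol maximum; mean of N=3 ± SEM.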

Measured: Activity

COc1cc(C[C@@H]2NCCc3cc(O)c(O)cc32)cc(OC)c1OC (racemic)
active: all assays above

CNC(Cc1cc(OC)c(OC)c(OC)c1)c1ccc(O)c(O)c1 (stereo not given)
active: all assays above

CCNC(Cc1cc(OC)c(OC)c(OC)c1)c1ccc(O)c(O)c1 (stereo not given)
active: all assays above

COc1cc(CC(NC(C)C)c2ccc(O)c(O)c2)cc(OC)c1OC (stereo not given)
active: all assays above

COc1cc(CC(N)c2ccc(O)c(O)c2)cc(OC)c1OC (stereo not given)
active: all assays above
